Assay results reported in paper PMC9464004 (Drug Design, Development and Therapy, 2022).
Like-named read-outs stand apart in the source and are kept apart here.

Experiments:
[1] = system: healthy volunteers in the United States; details: achieved at the 300mg dose, study LX4211-1-101; cited from earlier work
[2] = cited from earlier work
SGLT2 = details: cited from earlier work
Chinese healthy subjects [3] = experiment: 24-hour urinary glucose excretion; assay type: in vivo, human
Method in brief: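 Randomized, double-blind, placebo-controlled study in healthy Chinese adults given 200 or 400 mg test compound or placebo orally once daily before the first meal for 8 days. Post-dose urine was pooled over 24 h in 0–8 h and 8–24 h fractions on Day 1 and Day 8. Glucose was assayed centrally, with results withheld from investigators, and reported as absolute excretion.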

Chinese healthy subjects [4] = assay type: in vivo, human
Method in brief: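 Safety population comprised all randomized subjects receiving ≥1 double-blind dose (200 or 400 mg daily test compound or placebo, 8 days), analysed by treatment received. TEAEs were counted from first dose to study end and graded by NCI-CTCAE. Vital signs, ECG and local-lab haematology, coagulation, biochemistry, serology, urinalysis and pregnancy tests were monitored. Summaries were descriptive, with no significance testing.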

[5] = assay type: in vivo, human; details: for CL/F: mean ± SD
Method in brief: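 Healthy Chinese adults took 200 or 400 mg test compound once daily for 8 days. Blood was drawn pre/post-dose Day 1, pre-dose Days 2–8 and post-dose Day 8. Parent and main metabolite were measured by validated LC-MS/MS after protein precipitation, with deuterated internal standards. Linear ranges: 2.00–2000 and 10.0–10,000 ng/mL. Noncompartmental analysis used trapezoidal AUC. CL/F came from AUCtau. Below-limit values counted as zero.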

[6] = co-administered with food (high fat/high caloric)
[7] = across sotagliflozin treatment groups
[8] = sotagliflozin 200 mg qd, 8 days, N=9
[9] = sotagliflozin 400 mg qd, 8 days, N=9

Compound: CCOc1ccc(Cc2cc([C@@H]3O[C@H](SC)[C@@H](O)[C@H](O)[C@H]3O)ccc2Cl)cc1 [Sotagliflozin]
- maximum 24 h UGE [1]: 44 g
- accumulation index at steady state ([2]; EMA data, European-American populations): about 2
- Cmax with food compared to fasted condition [2, 6]: ~2.5 fold
- total exposure with food compared to fasted condition [2, 6]: ~1.5 fold
- selectivity for SGLT2 than that for SGLT1 (SGLT2): 20 fold
- 24-hour UGE (Chinese healthy subjects [3]; sotagliflozin 200 mg qd, Day 1, mean (±SD)): 188.17 (±51.957) mmol
- 24-hour UGE (Chinese healthy subjects [3]; sotagliflozin 200 mg qd, Day 8, mean ± SD): 213.02 (±67.216) mmol
- 24-hour UGE (Chinese healthy subjects [3]; sotagliflozin 400 mg qd, Day 1, mean (±SD)): 250.18 (±38.063) mmol
- 24-hour UGE (Chinese healthy subjects [3]; sotagliflozin 400 mg qd, Day 8, mean ± SD): 263.90 (±56.665) mmol
- tolerability (Chinese healthy subjects [4]; 200 mg and 400 mg per day, 8 days): well tolerated
- PCSAs of QRS interval >110 ms, number of subjects (Chinese healthy subjects [4]; 200mg sotagliflozin, none increased from baseline ≥25%): 2
- asymptomatic alanine aminotransferase (ALT) increase (Chinese healthy subjects [4]; AE in 1 subject (400 mg group)): < 2 × upper limit of normal (ULN)
- constipation, number of subjects (Chinese healthy subjects [4]; [7]): 1
- dizziness, number of subjects (Chinese healthy subjects [4]; [7]): 2
- folliculitis, number of subjects (Chinese healthy subjects [4]; [7]): 1
- TEAE: Blood phosphorus increased (Chinese healthy subjects [4]; [8]): 1 (11.1%) n (%)
- TEAE: Chest discomfort (Chinese healthy subjects [4]; [8]): 1 (11.1%) n (%)
- TEAE: Dizziness (Chinese healthy subjects [4]; [8]): 1 (11.1%) n (%)
- TEAE: Folliculitis (Chinese healthy subjects [4]; [8]): 1 (11.1%) n (%)
- TEAE: Petechiae (Chinese healthy subjects [4]; [8]): 1 (11.1%) n (%)
- TEAE: Proteinuria (Chinese healthy subjects [4]; [8]): 1 (11.1%) n (%)
- TEAE: White blood cell count decreased (Chinese healthy subjects [4]; [8]): 1 (11.1%) n (%)
- increased blood ketone body (TEAE value) (Chinese healthy subjects [4]; sotagliflozin 400 mg group, 1 subject): 0.61 mmol/L
- TEAE: Alanine aminotransferase increased (Chinese healthy subjects [4]; [9]): 1 (11.1%) n (%)
- TEAE: Asthenia (Chinese healthy subjects [4]; [9]): 1 (11.1%) n (%)
- TEAE: Blood ketone body increased (Chinese healthy subjects [4]; [9]): 1 (11.1%) n (%)
- TEAE: Blood urine present (Chinese healthy subjects [4]; [9]): 1 (11.1%) n (%)
- TEAE: Constipation (Chinese healthy subjects [4]; [9]): 1 (11.1%) n (%)
- TEAE: Dermatitis (Chinese healthy subjects [4]; [9]): 1 (11.1%) n (%)
- TEAE: Dizziness (Chinese healthy subjects [4]; [9]): 1 (11.1%) n (%)
- TEAE: Haemorrhoidal haemorrhage (Chinese healthy subjects [4]; [9]): 1 (11.1%) n (%)
- TEAE: Headache (Chinese healthy subjects [4]; [9]): 1 (11.1%) n (%)
- TEAE: Mouth ulceration (Chinese healthy subjects [4]; [9]): 1 (11.1%) n (%)
- TEAEs considered treatment-related by the Investigator (Chinese healthy subjects [4]; sotagliflozin groups (200 and 400 mg)): 44.4%
- degree of accumulation ([5]; 200 or 400 mg qd for 8 days): less than 2 fold
- estimated increase for AUCtau for a 2-fold increase between doses ([5]; Day 1, 200 to 400 mg): 2.02 fold
- estimated increase for Cmax for a 2-fold increase between doses ([5]; Day 1, 200 to 400 mg): 1.56 fold
- estimated increase for AUCtau for a 2-fold increase between doses ([5]; Day 8, 200 to 400 mg): 1.70 fold
- estimated increase for Cmax for a 2-fold increase between doses ([5]; Day 8, 200 to 400 mg): 1.89 fold
- half-life ([5]; human, plasma, oral, 400 mg, Mean t1/2z, range over 200 and 400 mg dose levels, Day 8): 20.5 to 22.4 h
- CL/F ([5]; sotagliflozin 200 mg qd, Day 8): 267 L/h
- CL/F ([5]; sotagliflozin 400 mg qd, Day 8): 307 L/h
